In ChEMBL document CHEMBL1938316, “Synthesis and anti-HCV activity evaluation of anilinoquinoline derivatives” (Bioorg Med Chem Lett, 2012):
Active and inactive are the calls of the source. The rule behind the calls is not given here.

Experiments:
Hepatitis C virus [1] = assay: Antiviral activity against HCV infected in human Ava5 cells assessed as reduction in HCV RNA level after 3 days by qRT-PCR analysis; assay type: functional, organism-based, Hepacivirus hominis; settings: for EC50: Ava5, 72 h
Summary of the method: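 Ava5 cells (Huh7 harbouring HCV subgenomic replicon) exposed to compounds at 0.5–150 µM for 3 days. Total cellular RNA quantified by RT-qPCR with HCV-specific primers, normalised to GAPDH mRNA. EC50 is the concentration lowering HCV RNA by 50% versus 0.1% DMSO mock, from non-linear regression. Means of triplicate experiments.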

[2] = Selectivity index, ratio of CC50 for human Ava5 cells to IC50 for HCV replication; assay type: functional
Summary of the method: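 CC50 from MTS viability in Ava5 cells, run in parallel with replicon treatment (0.5–150 µM, 3 days, versus 0.1% DMSO mock). EC50 is 50% reduction in HCV RNA by RT-qPCR. Index calculated as CC50/EC50.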

[3] = test system: Internal ribosome entry site (IRES); assay: Inhibition of HCV IRES-mediated translation by secretory alkaline phosphatase reporter gene assay; assay type: nucleic-acid assay; settings: Hepacivirus hominis
Huh-7 = assay: Inhibition of HCV NS3/4A protease expressed in human Huh7 cells coexpressing EGFP at 15 uM after 3 days by secretory alkaline phosphatase reporter gene assay; assay type: cell-based; settings: Hepacivirus hominis
Summary of the method: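 Huh-7 cells transfected 6 h with 0.5 µg pEG(Δ4AB)SEAP-NS3/4A reporter plasmid, then treated with compound at 5, 10, 12.5 and 15 µM. Controls: 10 nM BILN 2061 (positive) and 0.1% DMSO (mock). SEAP activity in culture medium read after 3 days, expressed as % reduction versus mock. Triplicates, mean ± SD.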

Hepacivirus hominis = assay: Inhibition of HCV NS5B polymerase activity by luciferase reporter gene assay
Hepatitis C virus [4] = assay: Antiviral activity against HCV infected in human Ava5 cells assessed as reduction in HCV RNA level at 15 uM after 3 days by qRT-PCR analysis relative to control; assay type: functional, Hepacivirus hominis; set-up: scale not given: the % may be the effect or the level left
Summary of the method: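 HCV replicon Ava5 cells treated 3 days at 2.5–15 µM. HCV RNA measured by RT-qPCR, normalised to GAPDH mRNA, relative to 0.1% DMSO mock. Triplicate experiments, mean ± SD.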

Hepatitis C virus [5] = assay: Antiviral activity against HCV infected in human Ava5 cells assessed as inhibition of NS5B protein expression after 4 days by Western blot analysis; assay type: functional, organism-based; settings: Hepacivirus hominis
Summary of the method: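 Ava5 cells (Huh7 carrying HCV subgenomic replicon) incubated 4 days with compound at 2.5–15 µM; 0.1% DMSO as mock. Cell lysates analysed by western blot with anti-NS5B antibody, GAPDH as loading control.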

Compound	EC50 (Hepatitis C virus [1]) [µM]	Ratio CC50/EC50 [2]	other results
COc1ccc(Nc2ccc3ccccc3n2)cc1	43	1	–
CCOC(=O)c1ccc(Nc2ccc3ccccc3n2)cc1	50	2.9	–
Clc1ccc(Nc2ccc3ccccc3n2)cc1	53	1.1	–
Clc1cc(Br)ccc1Nc1ccc2ccccc2n1	45	1	–
Cc1ccc(Nc2ccc3ccccc3n2)cc1	43	1	–
Brc1ccccc1Nc1ccc2ccccc2n1	60	1	–
Cc1cccc(C)c1Nc1ccc2ccccc2n1	40	1	–
Cc1ccc(Nc2ccc3ccccc3n2)c(C)c1	35	1	–

Now those with a lower EC50 (Hepatitis C virus [1]), led by results:

EC50 (Hepatitis C virus [1]) [µM]	Compound	Ratio CC50/EC50 [2]	other results
21.7	O=[N+]([O-])c1cc(Nc2ccc3ccccc3n2)ccc1O	3.8	–
15.1	c1ccc(COc2cccc(Nc3ccc4ccccc4n3)c2)cc1	3.1	–
25	COc1cc(Nc2ccc3ccccc3n2)cc(OC)c1OC	3	–
12.5	Cc1cc(Cl)ccc1Nc1ccc2ccccc2n1	3.4	–
20	O=[N+]([O-])c1ccc(Nc2ccc3ccccc3n2)cc1	2.4	–
14.3	N#Cc1ccc(Nc2ccc3ccccc3n2)cc1	3.5	–
7	O=[N+]([O-])c1cccc(Nc2ccc3ccccc3n2)c1	10	inhibition [3]: inactive; inhibition (Huh-7): 40%; inhibition (Hepacivirus hominis): inactive; Activity (Hepatitis C virus [4]): 80%; inhibition (Hepatitis C virus [5]): Dose-dependent effect; Activity (Hepatitis C virus [1]; Hepacivirus hominis): Dose-dependent effect
23	c1ccc(Nc2ccc3ccccc3n2)cc1	1.96	–
31	Cc1cc(C)cc(Nc2ccc3ccccc3n2)c1	1	–
33	COc1cc(Nc2ccc3ccccc3n2)cc(OC)c1	1	–
